In ChEMBL document CHEMBL2331117 (J Med Chem, 2013):

Key:
[1] = Drug uptake in tumor of athymic mouse xenografted with human PC3 cells at 100 mg/kg, po after 8 hrs; type: ADME, organism-based, Neoplasm, PC-3; design: dose 100 mg/kg, route oral; settings: read-out: Drug uptake
Method in brief: (§1)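 PC-3 cells (3 × 10⁶, passages 10–14, in ice-cold HBSS) were implanted sc in 5–8 week old male nude mice. Tumors of 200–500 mg received a single oral 100 mg/kg dose. Plasma and tumor were collected at 1, 4, 8, 16, 24 and 32 h and homogenized in buffer. Lysates were pooled per group (n = 5), and phospho-proteins were measured by Western blot normalized to α-tubulin.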

[2] = Drug uptake in tumor of athymic mouse xenografted with human PC3 cells at 100 mg/kg, po after 32 hrs; type: ADME, organism-based, Neoplasm, PC-3; design: dose 100 mg/kg, route oral; settings: in vivo, BLD = below limit of detection; method in brief: as §1
Mus musculus [3] = test: In vivo inhibition of mTORC1-mediated phosphorylation of 4EBP1 at ([…]) in human MCF7 cells xenografted into athymic nude mouse at 100 mg/kg, po after 8 hrs by Western blotting analysis relative to control; type: functional; settings: MCF7, 8 h
Method in brief: (§2)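 MCF-7 cells (DMEM, 10% FBS) were implanted subcutaneously at 5 × 10^6 cells in 50% cold HBSS/50% growth-factor-reduced matrigel into the hindflank of 5−8 week old female nude mice. At tumor size 40−150 mg, mice received a single oral dose of 100 mg/kg. Tumor lysates were pooled per group. Phospho-AKT (S473, T308), p70S6K (T389), S6 (S240/244) and 4E-BP1 (T37/46) were measured by Western blot normalized to α-tubulin.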

[4] = target: Phosphatidylinositol 4,5-bisphosphate 3-kinase catalytic subunit alpha isoform (Homo sapiens, UniProt P42336); test: Inhibition of PI3Kalpha (unknown origin)
Method in brief: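 PI3Kα activity was read as the percentage of ATP consumed, by luciferase–luciferin chemiluminescence (Kinase-Glo). The reaction ran about 2 h at ambient temperature, with ATP consumption kept to 40–60%. Values are the mean of n ≥ 2.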

Cytochrome P450 2C8 = target: T1, Cytochrome P450 2C8 (Homo sapiens, UniProt P10632); test: Inhibition of CYP2C8 (unknown origin); type: ADME
T1 sequence (P10632 whole entry): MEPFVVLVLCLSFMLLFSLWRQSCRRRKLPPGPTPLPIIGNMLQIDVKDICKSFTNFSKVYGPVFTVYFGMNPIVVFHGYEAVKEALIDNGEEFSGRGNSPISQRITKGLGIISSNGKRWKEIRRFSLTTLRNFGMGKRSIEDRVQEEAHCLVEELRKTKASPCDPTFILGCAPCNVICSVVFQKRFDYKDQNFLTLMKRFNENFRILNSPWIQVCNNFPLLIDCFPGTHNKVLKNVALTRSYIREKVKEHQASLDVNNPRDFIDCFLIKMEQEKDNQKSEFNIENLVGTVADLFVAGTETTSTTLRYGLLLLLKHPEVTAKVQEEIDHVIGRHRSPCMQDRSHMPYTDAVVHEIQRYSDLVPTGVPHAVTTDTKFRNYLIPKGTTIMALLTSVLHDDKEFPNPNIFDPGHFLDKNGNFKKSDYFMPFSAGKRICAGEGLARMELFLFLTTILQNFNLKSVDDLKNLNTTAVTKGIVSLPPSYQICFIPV

[5] = Metabolic stability in monkey liver microsomes after 30 mins; type: ADME, Macaca mulatta, Microsome; settings: rhesus monkey, read-out: Stability
Focal adhesion kinase 1 = Focal adhesion kinase 1 (Homo sapiens, UniProt Q05397); test: Inhibition of FAK (unknown origin)
Method in brief: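 Part of a 141-protein-kinase selectivity panel run either in house or by an outside contract lab. IC50 is reported as the average of at least two determinations.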

[6] = Cmax in CD rat at 3 mg/kg, iv; type: ADME, organism-based; design: dose 3 mg/kg, route intravenous; settings: in vivo
Method in brief: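 Single-dose PK: female athymic nude mice (10 mg/kg), female CD rats and male beagle dogs (3 mg/kg), male cynomolgus monkeys (3 mg/kg), given iv and by oral gavage. Solution in EPW (5% ethanol/45% PEG400/water), with 1:2 HCl (m/m) for mouse, rat and dog and 1:1.5 HCl (m/m) for monkey. Plasma levels followed over 24 h.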

Mus musculus [7] = test: In vivo inhibition of mTORC1-mediated phosphorylation of pS6 at (serine 240/244) in human MCF7 cells xenografted into athymic nude mouse at 100 mg/kg, po after 1 hr by Western blotting analysis relative to control; type: functional; settings: MCF7, 1 h; method in brief: as §2
Mus musculus [8] = test: In vivo inhibition of mTOR1-mediated phosphorylation of p70S6K at […] in human PC3 cells xenografted into athymic nude mouse at 100 mg/kg, po after 8 hrs by Western blotting analysis relative to control; type: functional; settings: PC-3, 8 h; method in brief: as §1

Sequence of Focal adhesion kinase 1 (Q05397 whole entry): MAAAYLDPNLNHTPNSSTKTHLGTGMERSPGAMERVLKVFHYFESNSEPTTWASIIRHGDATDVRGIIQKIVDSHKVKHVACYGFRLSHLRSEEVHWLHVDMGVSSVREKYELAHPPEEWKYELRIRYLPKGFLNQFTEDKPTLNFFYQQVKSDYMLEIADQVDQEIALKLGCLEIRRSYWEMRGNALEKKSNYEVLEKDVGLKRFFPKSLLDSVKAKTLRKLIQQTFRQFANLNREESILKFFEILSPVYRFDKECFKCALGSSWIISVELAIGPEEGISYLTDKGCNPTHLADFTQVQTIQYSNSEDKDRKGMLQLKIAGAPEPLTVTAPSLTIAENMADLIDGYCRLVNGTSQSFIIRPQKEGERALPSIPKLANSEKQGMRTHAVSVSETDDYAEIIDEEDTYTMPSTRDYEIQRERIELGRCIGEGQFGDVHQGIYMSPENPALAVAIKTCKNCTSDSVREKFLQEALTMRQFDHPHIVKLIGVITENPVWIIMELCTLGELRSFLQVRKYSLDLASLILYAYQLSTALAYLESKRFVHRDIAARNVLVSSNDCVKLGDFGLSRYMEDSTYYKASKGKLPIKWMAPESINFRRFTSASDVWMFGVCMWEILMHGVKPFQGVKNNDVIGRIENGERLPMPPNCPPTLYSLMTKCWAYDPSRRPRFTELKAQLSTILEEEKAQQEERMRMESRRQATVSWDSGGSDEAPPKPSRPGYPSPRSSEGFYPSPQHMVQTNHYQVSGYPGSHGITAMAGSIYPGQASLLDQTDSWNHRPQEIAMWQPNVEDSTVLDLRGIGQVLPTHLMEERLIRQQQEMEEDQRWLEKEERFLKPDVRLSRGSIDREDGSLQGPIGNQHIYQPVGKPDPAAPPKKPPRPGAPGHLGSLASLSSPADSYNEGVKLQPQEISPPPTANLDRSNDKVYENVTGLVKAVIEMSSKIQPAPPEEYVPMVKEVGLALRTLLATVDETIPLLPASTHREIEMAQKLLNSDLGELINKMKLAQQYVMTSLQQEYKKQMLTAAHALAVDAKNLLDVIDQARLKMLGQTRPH
Sequence of Phosphatidylinositol 4,5-bisphosphate 3-kinase catalytic subunit alpha isoform (P42336 whole entry, canonical isoform): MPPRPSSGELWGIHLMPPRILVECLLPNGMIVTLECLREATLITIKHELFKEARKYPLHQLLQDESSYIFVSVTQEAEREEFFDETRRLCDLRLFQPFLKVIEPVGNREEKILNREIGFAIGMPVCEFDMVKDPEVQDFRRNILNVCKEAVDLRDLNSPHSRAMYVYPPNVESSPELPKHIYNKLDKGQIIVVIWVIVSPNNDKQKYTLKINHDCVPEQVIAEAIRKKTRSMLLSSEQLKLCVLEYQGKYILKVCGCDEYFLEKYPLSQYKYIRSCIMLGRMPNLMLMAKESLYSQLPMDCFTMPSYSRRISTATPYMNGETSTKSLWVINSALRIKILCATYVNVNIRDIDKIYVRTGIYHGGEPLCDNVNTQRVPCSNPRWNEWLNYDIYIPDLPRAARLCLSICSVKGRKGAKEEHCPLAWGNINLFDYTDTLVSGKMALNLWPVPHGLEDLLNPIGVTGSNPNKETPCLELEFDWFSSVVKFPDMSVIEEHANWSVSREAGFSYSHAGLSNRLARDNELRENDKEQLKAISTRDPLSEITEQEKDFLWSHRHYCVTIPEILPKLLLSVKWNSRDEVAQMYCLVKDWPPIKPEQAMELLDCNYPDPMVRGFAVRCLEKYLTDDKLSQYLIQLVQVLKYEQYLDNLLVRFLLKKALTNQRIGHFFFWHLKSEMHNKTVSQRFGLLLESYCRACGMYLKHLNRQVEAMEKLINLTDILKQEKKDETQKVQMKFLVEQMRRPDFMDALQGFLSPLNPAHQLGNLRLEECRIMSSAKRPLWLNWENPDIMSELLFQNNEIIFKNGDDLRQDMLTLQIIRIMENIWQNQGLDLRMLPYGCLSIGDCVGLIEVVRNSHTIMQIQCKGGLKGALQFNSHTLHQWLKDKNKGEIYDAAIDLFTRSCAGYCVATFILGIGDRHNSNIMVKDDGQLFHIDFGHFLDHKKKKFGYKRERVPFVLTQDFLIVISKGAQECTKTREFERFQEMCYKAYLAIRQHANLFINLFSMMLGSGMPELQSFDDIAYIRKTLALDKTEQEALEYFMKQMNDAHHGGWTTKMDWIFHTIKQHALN

## Cc1c(C(=O)N2CCOc3ccc(-c4ccc(N)nc4)cc3C2)ccc(S(C)(=O)=O)c1F
[1]
  concentration at 8 h: 25.5 µM
[2]
  Drug uptake: BLD
Mus musculus [3]
  inhibition in vivo at 100 mg/kg: 88%
[4]
  IC50: > 3 µM
Cytochrome P450 2C8
  INH: > 20 µM
[5]
  remaining at 0.5 h: 65%
Focal adhesion kinase 1
  IC50: > 3.5 µM
[6]
  Cmax: 4.12 µM
Mus musculus [7]
  inhibition in vivo at 100 mg/kg: 96%
Mus musculus [8]
  inhibition in vivo at 100 mg/kg: 92%
